The values below come from ChEMBL document CHEMBL5385937.

The source made the active and inactive calls. The rule behind the calls is not given here.

The target in assay [1] is Indoleamine 2,3-dioxygenase 1 (Homo sapiens) (UniProt P14902). Kind of assay: Inhibition of IDO1 in human BXPC-3 cells assessed as reduction in IFNgamma induced Trp level at 5 mM pretreated with IFNgamma for 24 hrs followed by compound addition for 30 mins prior to Trp addition and measured after 30 mins by HPLC-MS/MS analysis. Format: cell-based. The note with it: time 25.0 hrs. The gist of the method:
(§1)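 BxPC-3 cells were kept in Trp-free RPMI for 48 h, then given 50 ng/mL IFN-γ with starvation continued another 24 h. Medium was replaced by Trp-free medium containing compound for 30 min. 50 μM Trp was then added for 30 min. Supernatant Trp was measured by HPLC-MS/MS after 7% trichloroacetic acid precipitation; mean ± SD, n = 3.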

Assay [2] deals with T1, Bifunctional epoxide hydrolase 2 (Homo sapiens) (UniProt P34913).
T1 sequence (whole entry): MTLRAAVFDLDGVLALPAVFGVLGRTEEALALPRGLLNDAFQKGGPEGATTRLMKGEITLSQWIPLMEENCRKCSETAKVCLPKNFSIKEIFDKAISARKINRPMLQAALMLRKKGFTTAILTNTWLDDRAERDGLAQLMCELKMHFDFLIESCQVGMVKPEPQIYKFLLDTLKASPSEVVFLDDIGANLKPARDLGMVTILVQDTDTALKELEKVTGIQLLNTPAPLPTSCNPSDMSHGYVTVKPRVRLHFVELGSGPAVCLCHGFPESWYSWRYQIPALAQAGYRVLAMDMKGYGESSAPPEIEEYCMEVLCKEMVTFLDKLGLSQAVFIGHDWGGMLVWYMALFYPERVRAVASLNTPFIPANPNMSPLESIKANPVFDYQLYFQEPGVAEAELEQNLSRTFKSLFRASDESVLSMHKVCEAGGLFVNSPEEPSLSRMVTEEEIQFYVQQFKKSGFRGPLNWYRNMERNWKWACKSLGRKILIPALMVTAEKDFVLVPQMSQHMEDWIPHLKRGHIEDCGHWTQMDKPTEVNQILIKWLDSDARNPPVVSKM
The conditions noted are these: HAP1, dose 500.0 nM.

The target of assay [3] is Indoleamine 2,3-dioxygenase 1 (Homo sapiens) (UniProt P14902). As to the kind of experiment: Inhibition of IDO1 in human BXPC-3 cells assessed as reduction in IFNgamma induced kynurenine level at 10 uM incubated for 48 hrs by LC-MS analysis. Type of assay: cell-based. The gist of the method: (§2)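 BxPC-3 cells were seeded at 20,000/well in phenol-red-free medium. After 24 h, 50 ng/mL IFN-γ and 380 μM Trp were added together with compound for 48 h. Supernatant was acidified with trichloroacetic acid (7% final), kept 15 min at room temperature and centrifuged. Kyn and Trp were quantified by HPLC-MS/MS.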

For assay [4] the target is unchanged. Kind of assay: Inhibition of recombinant human IDO1 expressed in Escherichia coli BL21(DE3) preincubated for 40 mins followed by Trp addition and measured after 60 mins by LC-MS analysis. The note with it: time 100.0 min.
For assay [5] the target is unchanged. As to the kind of experiment: Inhibition of IDO1 in human BXPC-3 cells assessed as increase in Trp level at 10 uM incubated for 48 hrs in presence of IFNgamma by LC-MS analysis. Format: cell-based. The gist of the method:
as §2

Assay [6] has the same target. Kind of assay: Inhibition of IDO1 in human BXPC-3 cells assessed as reduction in IFNgamma induced Trp level at 5 uM pretreated with IFNgamma for 24 hrs followed by compound addition for 30 mins prior to Trp addition and measured after 30 mins by HPLC-MS/MS analysis. Type of assay: cell-based. The conditions noted are these: time 25.0 hrs. A digest of the protocol:
as §1

Assay [7] has the same target. Kind of assay: Inhibition of IDO1 in human HeLa cells assessed as reduction in IFNgamma induced IDO1 mRNA expression level incubated for 24 hrs by qPCR analysis. Format: cell-based. A digest of the protocol: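 HeLa cells were plated at 250,000/well and grown 24 h, then treated with 50 ng/mL IFN-γ plus compound for 24 h. Total RNA was extracted with on-column DNase digestion, and cDNA was made from 800 ng RNA. IDO1 mRNA was quantified by qPCR; mean ± SD, n = 3.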
In general terms: Real-time PCR tracks product formation cycle by cycle.

The target is the same in assay [8]. As to the kind of experiment: Inhibition of IDO1 in HEK293T cells assessed as reduction in IFNgamma induced IDO1 protein expression incubated for 48 hrs. Type of assay: cell-based.
For assay [9] the target is unchanged. As to the kind of experiment: Inhibition of IDO1 in human HeLa cells assessed as reduction in IFNgamma induced IDO1 protein expression level incubated for 24 hrs by immunoblotting analysis. Format: cell-based. A digest of the protocol:
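HeLa cells were plated at 250,000/well and grown 24 h, then exposed to 50 ng/mL IFN-γ and compound for 24 h. Cells were lysed in Laemmli buffer and 20–100 μg protein was resolved on 10% gels. Blots were probed with anti-IDO1 (1:5,000) and IRDye secondaries. IDO1 was normalized to vinculin; mean ± SD, n = 4.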
A general note: Immunoblotting shows a protein as a band on a membrane.

Indoleamine 2,3-dioxygenase 1 (Homo sapiens), sequence (P14902 whole entry, looked up): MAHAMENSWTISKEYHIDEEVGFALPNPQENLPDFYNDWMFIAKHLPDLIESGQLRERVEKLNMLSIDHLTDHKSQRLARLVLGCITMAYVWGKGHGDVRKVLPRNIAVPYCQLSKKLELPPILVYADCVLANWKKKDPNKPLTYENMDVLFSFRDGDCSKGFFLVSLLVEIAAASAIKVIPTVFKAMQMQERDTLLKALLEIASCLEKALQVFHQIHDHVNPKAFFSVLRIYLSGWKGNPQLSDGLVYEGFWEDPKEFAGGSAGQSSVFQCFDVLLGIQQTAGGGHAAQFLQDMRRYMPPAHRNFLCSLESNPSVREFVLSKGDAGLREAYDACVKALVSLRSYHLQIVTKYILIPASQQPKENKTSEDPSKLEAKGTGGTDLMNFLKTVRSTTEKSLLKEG

As to `CC(C)C[C@H](N)C(=O)O`, in assay [1], the inhibition result is “Active”.
Turning to `NS(=O)(=O)NCCNc1nonc1/C(=N/O)Nc1ccc(F)c(Br)c1`, the inhibition entry in [2] is “Active”.
For `O=C(c1cn(CCOc2ccc3c(c2)OCO3)c2ccc(Br)cc12)C(F)(F)F`, the inhibition result in assay [3] was “Active”. Moreover, the inhibition result in [4] is “inactive”. In assay [5], the inhibition entry is “Dose-Dependent Effect”.
Regarding `O=C(Cn1cc(C(=O)C(F)(F)F)c2cc(Br)ccc21)NC1CCCCCC1`, the inhibition result in [6], in [4], in [7], in [8] and in assay [9] was “inactive” each time.
